# Experimental data of several laboratories.
# Protocols differ between the studies behind these lines.
# Organism: Salmonella enterica
# Effect on: microbial growth
SMILES,technique,strain,time,pH,notes,MIC
CC1(C)S[C@@H]2[C@H](NC(=O)[C@H](N)c3ccccc3)C(=O)N2[C@H]1C(=O)O,broth dilution,,,,,8 µg/mL
CNC(=O)c1cc(Oc2ccc(NC(=O)Nc3ccc(Cl)c(C(F)(F)F)c3)cc2)ccn1,,TYPHIMURIUM,,,,> 100 µM
CN(C)[C@@H]1C(O)=C(C(N)=O)C(=O)[C@@]2(O)C(O)=C3C(=O)c4c(O)cccc4[C@@](C)(O)[C@H]3C[C@@H]12,,ATCC14028 TYPHIMURIUM,,,,8 µg/mL
C/C(=N\NC(=N)N)c1ccc(Oc2ccc(/C(C)=N/NC(=N)N)cc2)cc1.Cl.Cl,,ATCC14028,,,,54.9 µg/mL
O=C(Nc1ccc2c(c1)OC(F)(F)O2)Nc1ccc(Cl)c(C(F)(F)F)c1,,TYPHIMURIUM,,,,> 100 µM
O=C(O)c1cn(C2CC2)c2cc(N3CCNCC3)c(F)cc2c1=O,,,20 h,pH 7.2,,0.0156 µg/mL
C[C@@H](O)[C@H]1C(=O)N2C(C(=O)O)=C(S[C@@H]3CN[C@H](C(=O)N(C)C)C3)[C@H](C)[C@H]12,broth dilution,CHOLERAESUIS,,,clinical isolate,≤ 0.5 µg/mL
COc1cc(Cc2cnc(N)nc2N)cc(OC)c1OC,,,20 h,pH 7.2,,0.25 µg/mL
Cl.N=C(N)N/N=C/c1ccc(-c2ccc(/C=N/Nc3ccccc3Cl)cc2)cc1,,ATCC14028,,,,> 215 µg/mL
Cc1cc(NS(=O)(=O)c2ccc(N)cc2)no1,,,20 h,pH 7,,64 µg/mL
NC[C@H]1O[C@H](O[C@H]2[C@H](O)[C@@H](O[C@H]3O[C@H](CO)[C@@H](O)[C@H](N)[C@H]3O)[C@H](N)C[C@@H]2N)[C@H](N)C[C@@H]1O,,ATCC14028,,,,150 µg/mL
